Bioassay records: PubChem BioAssay, several laboratories
HTR2A ag: activates the mouse 5-HT2A serotonin receptor | activation, % at 7.6 µM | CHO-K1 mHTR2A beta-arrestin complementation, luminescence; percent of 30 µM serotonin response | AID 624169 | P35363 | hit rate 0.66% among 360,000;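 active = activation above a run cutoff, the mean activation of all tested compounds plus 3 SD, cut at about 14% in these data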
Target sequence (P35363 whole entry, looked up): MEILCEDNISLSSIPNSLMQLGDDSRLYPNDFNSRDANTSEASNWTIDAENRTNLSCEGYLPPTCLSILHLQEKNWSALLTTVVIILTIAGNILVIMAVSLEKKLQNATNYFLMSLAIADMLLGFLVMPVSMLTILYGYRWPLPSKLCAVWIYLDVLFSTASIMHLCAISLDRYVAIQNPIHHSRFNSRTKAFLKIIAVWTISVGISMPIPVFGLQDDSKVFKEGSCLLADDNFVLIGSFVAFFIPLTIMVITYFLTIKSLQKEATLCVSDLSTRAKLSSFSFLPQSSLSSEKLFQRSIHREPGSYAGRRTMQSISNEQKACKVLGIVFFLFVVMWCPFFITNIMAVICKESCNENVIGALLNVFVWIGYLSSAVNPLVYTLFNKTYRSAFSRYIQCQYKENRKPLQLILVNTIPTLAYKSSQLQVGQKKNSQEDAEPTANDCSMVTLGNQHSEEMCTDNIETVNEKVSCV
MC4R barr agon: human MC4R agonism via beta-arrestin; U2OS MC4R beta-arrestin complementation, luminescence; percent of melanotan II response, DMSO zero; activation, % at 8.9 µM; hit rate 0.98% among 360,000; P32245; AID 540308;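 active = activation above a per-plate cutoff, the mean activation of sample wells on that plate plus 3 SD, cut at about 8% in these data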
ANO1 activ: activators or potentiators of mouse TMEM16A chloride channel; Q8BHY3; HEK293 TMEM16A/YFP-H148Q/I152L, iodide quench fluorescence; active compounds read low; B-score at 10 µM; hit rate 0.3% among 340,000; AID 623877;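 active = fluorescence-ratio B-score plate-corrected deviation score at least 3 library SD below zero, with starting fluorescence score within 5 deviations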;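 also: channel opened by trigger with iodide after compound preincubation; score built on the fluorescence ratio of max minus min over baseline; more negative score means more quench and so TMEM16A activation or potentiation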
MC4R antag cAMP: antagonists of human melanocortin 4 receptor (MC4R); hit rate 0.48% among 360,000; MC4R-expressing cells, MTII-stimulated cAMP, LANCE TR-FRET; inhibition, % at 6.5 µM; P32245;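 active = inhibition above its plate's cutoff, the mean of tested wells on that plate plus 3 SD, cut at about 29% in these data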
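Material: human MC4R-expressing U2OS cells. Probe or stimulus: Melanotan II challenge. Dosing: 6.5 µM single dose. Times: 30-min compound, 1-h challenge, 1-h detection, room temperature. Technique: TR-FRET with Eu-cAMP and labeled anti-cAMP, 671 nm. Replication: singlicate.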
TMEM16A inh: blocks the mouse calcium-activated chloride channel TMEM16A; HEK293 TMEM16A/YFP iodide influx fluorescence, ionomycin; normalized B-score (activity score, 25-100; higher = stronger inhibition) at 10 µM; hit rate 1.2% among 310,000;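 active = ratio plate-corrected score three or more library SD toward inhibition, starting fluorescence score within five deviations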;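 also: score derived from kinetic fluorescence span divided by baseline fluorescence per well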
MIN6 prolif-1: MIN6 beta-cell proliferation induction. MIN6 cells proliferation, ATPlite luminescence, 48 h; cells starved in 0.2% serum; 100% = growth in 10% serum. proliferation, % at 10 µM. hit rate 0.29% among 330,000. AID 2380;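 active = compounds whose signal lies at least 3.5 SD above the mean of all wells on their plate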
MIN6 prolif-2: MIN6 beta-cell replication induction, confirmed; shares compounds with MIN6 prolif-1; 920 tested, under 10 active; MIN6 beta-cell proliferation, ATPlite luminescence, 48 h; cells kept in 0.2% serum; scaled between 0.2% and 10% serum; proliferation increase, % at 50 µM; AID 463095;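 active = proliferation increase above 40% at any of the four tested concentrations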
A number is an active result; i = inactive; nt = not tested or not shown. Most compounds without a hit are left out; they make up all but 3.4% or so of the library.

SMILES	HTR2A ag	MC4R barr agon	ANO1 activ	MC4R antag cAMP	TMEM16A inh	MIN6 prolif-1	MIN6 prolif-2
COC(=O)c1ccc(CSc2cc(C)c3ccccc3n2)o1	i	i	i	i	i	i	nt
O=C(CSCc1c(Cl)cccc1Cl)NCc1ccco1	i	i	i	i	i	9.2	i
Cc1c(NC(=O)C(C)OC(=O)CC2CC3CCC2C3)c(=O)n(-c2ccccc2)n1C (stereo unspecified)	i	i	i	i	i	9.1	i
Cc1cccc(C)c1-n1nnnc1C1(C)CCC(=O)N1CCc1ccc(O)cc1 (stereo unspecified)	i	nt	nt	nt	nt	nt	nt
Cc1ccc(C(=O)CC(=O)c2cc(Cl)ccc2O)cc1	i	i	i	i	i	i	nt
Cc1nn(-c2ccccc2)c2sc(-c3nnc(SCC(=O)O)o3)cc12	i	i	i	i	i	5.1	i
CC(C)C(=O)NC(=S)Nc1ccc(S(=O)(=O)NC2CCCCC2)cc1	i	i	i	i	i	i	nt
COc1cc(/C=C/C(=O)OCC(=O)NCCN2C(=O)CSC2=O)ccc1OC(F)F	i	i	i	i	i	i	nt
COc1cc2c(cc1OC)C(COc1ccccc1OC)N(C(=O)c1ccco1)CC2 (stereo unspecified)	i	i	i	i	i	8.8	i
Cc1cc(NC(=O)CCC(=O)N(CC(C)C)C(C(=O)NC(C)(C)C)c2ccccc2Cl)no1 (stereo unspecified)	i	i	i	i	i	6.7	i
CCOC(=O)c1sc(NC(=O)C2CC(=O)N(c3ccccc3OC)C2)nc1C (stereo unspecified)	i	i	i	i	nt	i	nt
CC1C(=O)CC2C3(C)CCC2(C(C)C(=O)O)C(=O)C13 (stereo unspecified)	i	i	nt	i	nt	nt	nt
COc1ccc(C(=O)NCCCNC(=O)c2cnccn2)cc1Br	i	i	i	i	i	9.2	i
COC(=O)c1ccc(Cn2nnc3c(=O)[nH]c(C4CCCN(S(=O)(=O)c5ccc(C)cc5)C4)nc32)cc1 (stereo unspecified)	i	i	i	i	i	10.8	i
CC1CCCC(NC(=O)c2ccc(F)c(S(=O)(=O)N3CCOCC3)c2)C1C (stereo unspecified)	i	i	i	i	i	i	nt
O=C(O)c1c[nH]c2ccc(F)cc2c1=O	i	i	i	i	i	6.8	i
O=C(NC1CCCCCC1)C1CCN(S(=O)(=O)c2ccc(F)cc2)CC1	i	i	i	i	i	6.5	i
CN(C)c1nc(N(C)C)nc(N(C#N)CN2C(=O)c3ccccc3S2(=O)=O)n1	i	i	i	i	i	i	nt
